# Source: PubChem
# The list is not random: actives were taken first. Their share in the collection is about 3%.
# CHRM4 agonist – CHRM4 agonism in calcium assay. P08173. CHO-K1 hM4/Gqi5, Fluo-8 calcium fluorescence; vehicle 0%, full acetylcholine response 100%. activation, % at 3 µM. 0.14% of 360,000 active;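 active = activation above the run mean over all test wells plus 3 SD, cut at about 32% in these data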;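 also: peak over basal fluorescence ratio per well then scaled between controls; 0% = DMSO wells and 100% = acetylcholine at EC100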
# Target sequence (P08173 whole entry, looked up): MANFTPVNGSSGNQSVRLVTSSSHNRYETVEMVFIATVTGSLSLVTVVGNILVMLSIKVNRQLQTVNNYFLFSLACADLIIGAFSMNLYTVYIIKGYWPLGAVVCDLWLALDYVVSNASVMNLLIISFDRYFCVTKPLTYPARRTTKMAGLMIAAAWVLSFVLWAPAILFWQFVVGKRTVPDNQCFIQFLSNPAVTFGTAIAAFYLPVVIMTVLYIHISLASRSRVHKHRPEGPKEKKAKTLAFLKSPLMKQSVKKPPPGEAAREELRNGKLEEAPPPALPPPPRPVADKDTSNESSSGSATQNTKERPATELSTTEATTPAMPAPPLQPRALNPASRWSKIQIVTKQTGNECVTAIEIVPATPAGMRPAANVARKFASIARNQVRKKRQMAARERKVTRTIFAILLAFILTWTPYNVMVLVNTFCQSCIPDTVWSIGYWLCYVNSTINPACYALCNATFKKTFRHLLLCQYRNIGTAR
# TAAR1 agonist – human TAAR1 agonism. 0.99% of 360,000 active. AID 624467. Q96RJ0. activation, % at 3 µM. CHO RD-HGA16 TAAR1, Fluo-8 calcium fluorescence; vehicle wells 0%, saturating PEA agonist 100%;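 active = activation above the mean activation of all test compounds in the run plus 3 SD, cut at about 38% in these data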
#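 Test system: RD-HGA16 (CHO) cells co-expressing Gα16 and hTAAR1 / Benchmarks: DMSO vehicle as 0%, PEA at EC100 as 100% / Repeats: no replicates (n 1) / Measure: % activation from peak over basal fluorescence ratio, DMSO-to-PEA scaled / Timing: 17-24 h plating, Fluo-8 75 min 37 °C, 30 min RT / Technique: kinetic Fluo-8 calcium fluorescence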
# CHRM4 PAM – potentiates acetylcholine response at human M4 receptor; P08173; CHO-K1 hM4/Gqi5, Fluo-8 calcium fluorescence, ACh EC20; 0% = ACh EC20, 100% = maximal ACh; activation, % at 3 µM; 0.4% of 360,000 active;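 active = activation above its plate's cutoff, the mean activation of sample wells plus 3 SD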
# M4 antag – antagonists of human muscarinic M4 receptor (CHRM4); P08173; CHO-hM4 cells, ACh EC80, Fluo-8 calcium fluorescence; inhibition, % at 3 µM; 0.73% of 360,000 active;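 active = inhibition above its plate's cutoff, the mean inhibition of sample wells plus 3 SD, cut at about 27% in these data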;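 also: 0% = acetylcholine EC80 with DMSO and 100% = DMSO without agonist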
# TAAR1 antag – human TAAR1 antagonism; AID 624466; 1.5% of 360,000 active; CHO RD-HGA16 TAAR1, Fluo-8 calcium fluorescence, antagonist; Q96RJ0; inhibition, % at 3 µM;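 active = inhibition above a per-plate cutoff, the mean inhibition of test compounds on that plate plus 3 SD, cut at about 49% in these data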;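 also: 0% = DMSO plus EC80 beta-PEA response and 100% = DMSO alone without agonist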
#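 Assay system: RD-HGA16 CHO cells with stable hTAAR1 and Gα16 / Reagent: EC80 β-phenethylamine stimulus / Doses: 3 µM, single point / Timing: dye loading 75 min at 37 °C, then 30 min room temperature / Measured by: Fluo-8 intracellular calcium dye fluorescence, real-time kinetic reads / Controls: vehicle wells and EC80 agonist wells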
# * = called active by the depositor; . = no result shown; ! = not confirmed by another sample.
SMILES,CHRM4 agonist,TAAR1 agonist,CHRM4 PAM,M4 antag,TAAR1 antag
CCCCCc1c(-c2ccc(F)cc2)ncn1CCc1ccccc1OC,2.3,23.8,-8.8,13.6,47.5
CSCCC(C(=O)NCc1ccccc1)n1c(Cc2cc(F)cc(F)c2)nc2ccccc21 (configuration not stated),17.1,4.5,-13.4,-1.9,38.1
Nc1cc2c(cc1Br)-c1c(C(=O)O)cccc1C2O (configuration not stated),2.4,7.8,4.2,-14.5,-9.9
COC(C(=O)Nc1ccc(S(=O)(=O)Nc2ccc(F)cc2)cc1)c1ccccc1 (configuration not stated),24.1,56.3*,-2.6,7.9,36.8
CCCCS(=O)(=O)N1CCN(C(=O)C(=O)c2cccc(C(F)(F)F)c2)CC1,.,0.8,.,.,-26.8
C=CCC1(CC=C)CCCN1C(=O)c1ccc2oc(CCCC)nc2c1,3.0,10.8,-6.0,1.2,-13.0
CN1C(=O)N(CC(=O)c2ccc3c(c2)OCO3)C(=O)C12CCCCC2,2.8,5.9,5.2,-5.8,2.8
O=C1NC[C@@H](CCCCN2C[C@H](Cc3ccccc3)N(CC3CCCCC3)C(=O)C2=O)N(CC2CCCCC2)C1=O,58.9*,37.0,7.1,-12.4,-7.5
Cc1[nH]c2ccccc2c1C(=O)CN1C(=O)NC2(CC(C)CC(C)(C)C2)C1=O (configuration not stated),19.0,17.0,-20.7,9.1,53.4*
CCN(CC)c1ccc(C=C2C(=O)OC3(CCCCC3)OC2=O)cc1,0.3,37.0,9.0,-2.9,23.9
Cc1ccccc1CSc1nc2c(c(=O)[nH]1)CCC2,-2.2,.,36.9*,-8.0,.
Cc1sc2ncnc(N3CCC(C(=O)Nc4ccc(S(N)(=O)=O)cc4)CC3)c2c1C,79.0*,8.7,17.8,67.4*,-7.4
O=C(Cc1ccccc1)N1CCc2[nH]nc(-c3ccccc3)c2C1,10.1,2.0,18.0*,14.8,-1.0
Cc1cc2c(c(=O)o1)[C@@]1(C(=O)N(c3ccccc3)c3ccccc31)C1=C(CCCC1=O)O2,.,0.2,.,.,8.9
O=c1nc(SCc2c(F)cccc2Cl)nc(-c2ccc(Cl)cc2)[nH]1,0.7,-0.5,38.6*,-20.1,-19.1
CN(C)[C@@H]1CCC[C@H]1OC(=O)C(c1ccccc1)c1ccccc1,0.3,4.0,-13.6,20.0,3.5
CN(CCCCOc1ccc(F)cc1)Cc1ccccc1,1.3,15.8,-10.8,1.4,-2.2
COc1ccc2c(c1)N(C[C@H](C)CN(C)C)c1ccccc1S2,9.0,13.5,-17.3,54.0*,2.1
CC[C@H](C)C1OC(=O)[C@@H](C)[C@@H](CC)NC(=O)[C@H](C)N(C)C(=O)C(C)(C)C(=O)C(C)NC(=O)[C@H](Cc2ccc(OC)cc2)N(C)C(=O)[C@H](C(C)C)N(C)C(=O)CNC(=O)[C@H](CC(C)C)N(C)C(=O)CNC1=O (some centres not stated),-0.1,.,22.7*,-17.4,.
Cc1ccc(C(=O)NCc2ccco2)cc1Br,1.4,2.3,19.6*,-5.0,-1.4
CCOc1ccccc1N1CCN(c2nc(N)c(C#N)c(CC#N)c2C#N)CC1,16.6,19.1,1.0,-3.6,50.0*
Fc1ccc(-c2ccc3c(n2)CCCN3Cc2ccccc2C(F)(F)F)cc1,.,-0.7,.,.,-33.9
CC(CC(=O)N1CCN(c2cccc(Cl)c2)CC1)S(=O)(=O)c1ccc2c(c1)NC(=O)CO2 (configuration not stated),6.0,16.7,-2.2,-7.6,78.7*
COC(=O)C1=CN(c2ccc(F)cc2)C=C(C(=O)OC)C1c1ccc([N+](=O)[O-])cc1,-0.1,-0.1,-1.5,-4.4,27.6
C[C@H](CO)N1C[C@H](C)[C@@H](CN(C)C(=O)Nc2ccc(C(F)(F)F)cc2)Oc2c(NC(=O)CCC(F)(F)F)cccc2C1=O,1.8,5.7,8.4,-1.0,8.5
SMILES,CHRM4 agonist,TAAR1 agonist,CHRM4 PAM,M4 antag,TAAR1 antag
CSc1ccc(C2c3[nH]c4ccccc4c3CCN2C(=O)c2ccnn2C)cc1 (configuration not stated),15.2,13.6,-12.1,14.3,48.6*
CN(CC(=O)Nc1ccccc1Cl)C(=O)c1cc(-c2cccs2)nn1-c1ccccc1,1.8,6.0,7.4,-2.1,16.9
CCC(Sc1nc(N)cc(=O)[nH]1)C(=O)Nc1cc(C)on1 (configuration not stated),2.2,5.5,25.8*,-14.2,3.0
O=C(Nc1c(-c2ccc3c(c2)OCO3)[nH][nH]c1=O)c1cnccn1,-0.1,2.4,7.5,-9.1,-13.0
C[C@@H]1ON(C)[C@H]2C[C@H]3c4[nH]c5c(-c6ccccc6)cccc5c4CCN3C[C@@H]12,.,5.2,.,.,-7.4
O=C1CCCCC1CCS(=O)(=O)NCc1ccccc1 (configuration not stated),.,-0.5,.,.,9.2
COc1ccc2cc(C3CC=C(COC(C)=O)CN3S(=O)(=O)c3ccccc3[N+](=O)[O-])n(C(=O)OC(C)(C)C)c2c1 (configuration not stated),2.3,4.3,-3.9,1.5,-15.6
O=C1NC(=S)NC1=Cc1ccccc1O,133.7*,47.5*,-19.8,13.4,11.8
CC1CN(C(=O)c2cc(-c3ccncc3)nc3ccccc23)CC(C)O1 (configuration not stated),1.5,-0.1,23.4*,-14.1,-6.4
Cc1ccc(S(=O)(=O)C[C@@H]2OC[C@H](CO)N2S(=O)(=O)c2ccc(C)cc2)cc1,2.6,-0.8,15.3,1.7,-26.5
CCn1c2ccccc2c2cc(CNCc3ccc(OC)cc3OC)ccc21,25.5,46.1*,-9.5,12.1,2.6
COc1ccc(OC)c(NC(=O)c2cccc(N3C(=O)C4C5CCC(C5)C4C3=O)c2)c1 (configuration not stated),15.5,6.6,0.6,8.7,28.6
O=C(CCNC(=O)c1ccc([N+](=O)[O-])cc1)NNC(=O)c1ccccc1F,0.0,5.6,26.0*,-11.2,-11.8
O=C(N[C@H](C(=O)N1CCC[C@H]1C(=O)NC1CCCC1)C1CCCCC1)c1cccs1,.,-0.9,.,.,-27.7
Clc1ccc(CN2CCN(c3ncc(Cc4ccccc4)cn3)CC2)c(Cl)c1,.,1.9,.,.,-39.3
O=C(NCc1ccccc1)c1onc(CSc2ccccc2)c1C(=O)NCC1CC1,2.6,14.2,-7.3,3.8,56.0*
CC(=O)NCC1COc2ccccc2O1 (configuration not stated),0.5,3.6,-4.8,-3.0,8.6
Cc1cc(C)c2sc(NC(=O)C3=COCCO3)nc2c1,3.4,0.4,21.7*,-9.2,-12.1
C[C@H]1CN([C@@H](C)CO)C(=O)Cc2cc(NS(=O)(=O)c3cccs3)ccc2O[C@H]1CN(C)S(=O)(=O)c1cn(C)cn1,3.4,9.7,-14.3,31.9*,-12.7
C/C(N)=C(/C#N)C(=O)CSc1nnc(SCc2ccc(Cl)cc2)s1,11.4,4.4,-4.6,-7.8,52.1*!
